The target in assay [1] is T1, Prostaglandin G/H synthase 1 (Homo sapiens, UniProt P23219). The assay can be described thus: Concentration (in uM) to inhibit 50% of Prostaglandin G/H synthase 1 (COX-1) and is expressed in IC50. In a few lines:
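Human platelet microsomal fraction as enzyme, stored at -70 °C. Run 5 min at 37 °C, started by enzyme, stopped with HCl. PGF2α read by EIA, duplicates. IC50 taken from the percent-inhibition versus concentration curve.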

Assay [2] concerns the target T2, Prostaglandin G/H synthase 2 (Homo sapiens, UniProt P35354).
T2 sequence (P35354 whole entry): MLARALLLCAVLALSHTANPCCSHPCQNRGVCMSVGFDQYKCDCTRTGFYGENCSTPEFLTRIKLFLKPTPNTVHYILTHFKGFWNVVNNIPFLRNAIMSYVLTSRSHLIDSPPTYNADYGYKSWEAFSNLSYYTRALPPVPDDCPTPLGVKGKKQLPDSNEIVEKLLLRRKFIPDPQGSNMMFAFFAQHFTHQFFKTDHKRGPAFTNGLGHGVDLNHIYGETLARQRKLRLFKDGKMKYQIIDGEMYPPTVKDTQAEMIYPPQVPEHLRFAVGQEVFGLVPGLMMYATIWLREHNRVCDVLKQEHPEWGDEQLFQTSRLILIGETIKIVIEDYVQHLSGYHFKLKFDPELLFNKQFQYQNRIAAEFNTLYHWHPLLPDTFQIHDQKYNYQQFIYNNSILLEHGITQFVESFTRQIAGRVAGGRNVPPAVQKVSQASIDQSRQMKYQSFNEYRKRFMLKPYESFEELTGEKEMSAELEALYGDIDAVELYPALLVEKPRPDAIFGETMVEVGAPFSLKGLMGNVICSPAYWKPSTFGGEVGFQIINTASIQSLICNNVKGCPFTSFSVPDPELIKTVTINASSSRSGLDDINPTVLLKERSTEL

For assay [3], the system named is Mus musculus. The assay can be described thus: % reduction in phenylquinone-induced abdominal constriction (PAC) at po (peroral) dose of 70 mg/kg in mice. The class given is functional, Abdomen.
For the next assay, the system named is Rattus norvegicus. The assay can be described thus: Carrageenan paw edema index (CPE index) as ratio of the reduction in paw volume relative to tebufelone at a po (peroral) dose of 50 mg/kg. The assay is classed as functional.
For assay [4], the system named is Mus musculus. As to the kind of experiment: Compound was tested for % reduction in phenylquinone-induced abdominal constriction (PAC) at po (peroral) dose of 70 mg/kg in mice. The assay is classed as functional. To be noted: Abdomen.
For assay [5], the target named is Arachidonate 5-lipoxygenase (Rattus norvegicus). As to the kind of experiment: The compound was tested for the concentration (in uM) to inhibit 50% of 5-Lipoxygenase (5-LOX) and is expressed in IC50.
The target of assay [6] is T1, Prostaglandin G/H synthase 1. As to the kind of experiment: Tested for selectivity for inhibition of human platelet derived COX-1 and recombinant human COX-2. In a few lines: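 COX-1 was microsomes from human platelet concentrate and COX-2 was a sonicated lysate of Sf9 cells infected with baculovirus carrying human COX-2 cDNA. Each enzyme was added to AA (33 µM) and SnCl2 (0.5 mg/mL) in 50 mM Tris-HCl pH 7.5 and run 5 min at 37 °C, then stopped with HCl. PGF2α was measured by EIA, in duplicate. The value is IC50 COX-1/IC50 COX-2.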

The species entered for assay [7] is Mus musculus. The assay can be described thus: The compound was tested for the concentration to inhibit 50% of phenylquinone-induced abdominal constriction (PAC). Conditions: Abdomen. The class given is functional.

The structures appear in SMILES notation.

T1 sequence (P23219 whole entry): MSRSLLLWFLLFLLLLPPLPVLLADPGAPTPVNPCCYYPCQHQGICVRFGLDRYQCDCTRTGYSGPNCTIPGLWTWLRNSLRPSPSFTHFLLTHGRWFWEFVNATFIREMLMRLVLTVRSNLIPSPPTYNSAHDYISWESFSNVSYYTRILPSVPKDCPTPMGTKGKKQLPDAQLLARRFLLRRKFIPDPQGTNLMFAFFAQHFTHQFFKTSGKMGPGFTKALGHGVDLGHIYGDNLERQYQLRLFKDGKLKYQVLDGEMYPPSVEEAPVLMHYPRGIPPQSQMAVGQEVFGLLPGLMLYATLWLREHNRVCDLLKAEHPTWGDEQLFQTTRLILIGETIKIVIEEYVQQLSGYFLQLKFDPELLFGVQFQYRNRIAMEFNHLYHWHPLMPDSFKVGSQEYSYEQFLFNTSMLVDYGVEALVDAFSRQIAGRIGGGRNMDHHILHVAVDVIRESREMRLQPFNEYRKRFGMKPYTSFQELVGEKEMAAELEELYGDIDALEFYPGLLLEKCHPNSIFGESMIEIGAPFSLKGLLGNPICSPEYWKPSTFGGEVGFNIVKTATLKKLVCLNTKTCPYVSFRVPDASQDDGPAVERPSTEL

For the compound `CCCC(=O)c1cc(C(C)(C)C)c2c(c1)C(C)(C)CO2`, the IC50 in assay [1] and in assay [2] was 95 nM throughout. The Reduction in the assay with Mus musculus [3] came out at 85%.

For `CC(O)c1cc(C(C)(C)C)c2c(c1)C(C)(C)CO2` (centres undefined), the CPE index with Rattus norvegicus came out at 0.

In the case of `C#CCCCC(=O)c1cc(C(C)(C)C)c(O)c(C(C)(C)C)c1` [TEBUFELONE], the half-maximal inhibitory concentration (IC50) in assay [1] stood at 250 nM; in assay [2], 100 nM.

In the assay on Mus musculus [4], `CC(C)(Cl)CC(=O)c1cc(C(C)(C)C)c2c(c1)C(C)(C)CO2` had an ED50 of 16 mg/kg. In addition, the IC50 in assay [1] was 1000 nM; in assay [5], 8000 nM; in assay [2] it was 100 nM. In addition, the CPE index in the assay with Rattus norvegicus came to 1.2.

Turning to `CC(C)(C)C(=O)c1cc(C(C)(C)C)c2c(c1)C(C)(C)CO2`, the CPE index in the assay with Rattus norvegicus was 0.3.

For the compound `CC(=O)SCC(=O)c1cc(C(C)(C)C)c2c(c1)C(C)(C)CO2`, the Reduction with Mus musculus [3] was 64%. The CPE index in the assay with Rattus norvegicus came out at 0.95.

The compound `CC(C)(C)c1cc(C(=O)C2CCCC2)cc2c1OCC2(C)C` had a Reduction in the assay on Mus musculus [3] of 56%. Also, the CPE index in the assay with Rattus norvegicus amounted to 0.65.

As for `CC(C)(C)c1cc(C(=O)CS(=O)(=O)CC2CC2)cc2c1OCC2(C)C`, the half-inhibitory concentration (IC50) is 5000 nM in assay [1] and 2000 nM in assay [2]. Also, in assay [6], the Selectivity turned out to be 2.5. In addition, the CPE index in the assay on Rattus norvegicus stood at 0.

With `CSCCC(=O)c1cc(C(C)(C)C)c2c(c1)C(C)(C)CO2`, the CPE index in the assay with Rattus norvegicus is 0.7.

Turning to `CC(C)(C)c1cc(C(=O)C2CCCCC2)cc2c1OCC2(C)C`, in the assay on Rattus norvegicus, the CPE index stood at 0.36.

With `CC(C)(C)c1cccc2c1OCC2(C)C`, the CPE index in the assay with Rattus norvegicus is 0.31.

In the assay with Mus musculus [3], `CC(C)(C)c1cc(C(=O)CCC2CC2)cc2c1OCC2(C)C` returned a Reduction of 58%. For the same compound, the CPE index in the assay on Rattus norvegicus is on record as 0.18.

As to `CC(C)(C)c1cc(C(=O)CSCC2CC2)cc2c1OCC2(C)C`, the IC50 in assay [1] was 650 nM; in assay [2], 400 nM. In addition, in the assay with Mus musculus [3], the Reduction is 54%. Also, the Selectivity in assay [6] was found to be 1.6. Also, the CPE index in the assay on Rattus norvegicus worked out at 0.62.

`CC(C)(C)c1cc(C(=O)CCCC2CC2)cc2c1OCC2(C)C`: the IC50 came to 7000 nM in assay [1] and 220 nM in assay [2].

With `CC(C)(C)c1cc(C(=O)c2ccccc2Cl)cc2c1OCC2(C)C`, the CPE index in the assay on Rattus norvegicus stood at 0.

`CC(=O)c1cc(C(C)(C)C)c2c(c1)C(C)(C)CO2` came in with a Reduction in the assay with Mus musculus [3] of 78%. In addition, the CPE index with Rattus norvegicus worked out at 0.92.

In the case of `CC(C)(C)c1cc(C(=O)c2ccccc2)cc2c1OCC2(C)C`, the IC50 in assay [1] was 150 nM; in assay [2] it was 7 nM. For the same compound, the Reduction with Mus musculus [3] is 34%.

On to `CC(C)(C)c1cc(C(=O)C2CC2)cc2c1OCC2(C)C`, for which the Reduction in the assay with Mus musculus [3] is 85%. Also, in the assay on Rattus norvegicus, the CPE index amounted to 0.67.

On to `CC(C)(C)c1cc(C(=O)C[S+]([O-])CC2CC2)cc2c1OCC2(C)C` (centres undefined), for which the IC50 in assay [1] is 20000 nM; in assay [2] it was 4000 nM. For the same compound, the Selectivity in assay [6] stood at 5. Also, the CPE index in the assay with Rattus norvegicus was determined as 0.04.

Compound `C[S+]([O-])CC(=O)c1cc(C(C)(C)C)c2c(c1)C(C)(C)CO2` (centres undefined) came in with an ED50 in the assay listed under Mus musculus [7] of 20 mg/kg. Further, the CPE index in the assay with Rattus norvegicus is reported as 1.01.

As to `CC(=O)OCC(=O)c1cc(C(C)(C)C)c2c(c1)C(C)(C)CO2`, in the assay on Rattus norvegicus, the CPE index was found to be 0.21.

For `CC(C)(C)c1cc(C(=O)CS(C)(=O)=O)cc2c1OCC2(C)C`, the CPE index with Rattus norvegicus is given as 0.

Regarding `CC(C)(C)c1cc(C(=O)CC2CC2)cc2c1OCC2(C)C`, the CPE index with Rattus norvegicus is 1.06.

Turning to `COCCOCC(=O)c1cc(C(C)(C)C)c2c(c1)C(C)(C)CO2`, the CPE index in the assay with Rattus norvegicus worked out at 0.52.

Regarding `CCCCCC(=O)c1cc(C(C)(C)C)c2c(c1)C(C)(C)CO2`, the IC50 was over 10000 nM in assay [1] and 90 nM in assay [2]. In assay [6], the Selectivity is over 111. In the assay on Rattus norvegicus, the CPE index was found to be 0.4.

`CN(C)CCC(=O)c1cc(C(C)(C)C)c2c(c1)C(C)(C)CO2`: the CPE index in the assay on Rattus norvegicus was found to be 0.32.

Turning to `CC(C)=CC(=O)c1cc(C(C)(C)C)c2c(c1)C(C)(C)CO2`, the Reduction in the assay on Mus musculus [3] was found to be 50%. For the same compound, the CPE index with Rattus norvegicus stood at 1.22.

On to `CCCCC(=O)c1cc(C(C)(C)C)c2c(c1)C(C)(C)CO2`, for which the IC50 in assay [1] was found to be 2000 nM; in assay [2] it was 40 nM.

As to `CC(C)(C)c1cc(C(=O)/C=C/CC2CC2)cc2c1OCC2(C)C`, the IC50 was 800 nM in assay [1] and 250 nM in assay [2]. For the same compound, in the assay on Rattus norvegicus, the CPE index stood at 0.18.

Turning to `CN(CC(=O)c1cc(C(C)(C)C)c2c(c1)C(C)(C)CO2)CC1CC1`, the IC50 in assay [1] stood at 30000 nM; in assay [2], 2500 nM. The CPE index in the assay with Rattus norvegicus turned out to be 0.38.

Compound `CC(C)C(=O)c1cc(C(C)(C)C)c2c(c1)C(C)(C)CO2` displayed an ED50 in the assay filed under Mus musculus [7] of 22 mg/kg. For the same compound, the CPE index with Rattus norvegicus is on record as 1.25.

In the case of `CC(C)(C)c1cc(C(=O)c2ccc(F)cc2)cc2c1OCC2(C)C`, the CPE index in the assay on Rattus norvegicus came out at 0.52.

For `C#CCCCC(=O)c1cc(C(C)(C)C)c2c(c1)C(C)(C)CO2`, the figures for the IC50 in assay [1] and in assay [2] were 60 nM and 15 nM, respectively.

As to `CCC(=O)c1cc(C(C)(C)C)c2c(c1)C(C)(C)CO2`, the ED50 in the assay filed under Mus musculus [7] came to 20 mg/kg. Also, in the assay with Rattus norvegicus, the CPE index turned out to be 1.14.

With `CSCC(=O)c1cc(C(C)(C)C)c2c(c1)C(C)(C)CO2`, in the assay with Mus musculus [3], the Reduction amounted to 35%. Further, the CPE index in the assay with Rattus norvegicus was determined as 1.77.

In the case of `CC(C)CCCC(=O)c1cc(C(C)(C)C)c2c(c1)C(C)(C)CO2`, the figures for the IC50 in assay [1], in assay [5] and in assay [2] were 15000 nM, 15000 nM and 4500 nM, respectively. Moreover, the Selectivity in assay [6] was determined as 3.3. For the same compound, in the assay on Rattus norvegicus, the CPE index turned out to be 0.36.

These data come from ChEMBL document CHEMBL1131314, “New cyclooxygenase-2/5-lipoxygenase inhibitors. 1. 7-tert-buty1-2,3-dihydro-3,3-dimethylbenzofuran derivatives as gastrointestinal safe antiinflammatory and analgesic agents: discovery and variation of the 5-keto substituent” (J Med Chem, 1998).
